Data as given in ChEMBL document CHEMBL3804766, “Discovery of Dual Inhibitors for Wild Type and D816V Mutant of c-KIT Kinase through Virtual and Biochemical Screening of Natural Products” (J Nat Prod, 2016).

Columns and labels:
[1] = biological target: T1, Mast/stem cell growth factor receptor Kit (Homo sapiens, UniProt P10721); assay: Inhibition of wild type c-KIT (unknown origin) expressed in T7-phage infected Escherichia coli BL21 assessed as remaining activity at 100 uM incubated for 1 hr with shaking by qPCR method relative to control
Outline: (§1)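 Competition binding assay run at a single 100 μM concentration, added from 40× DMSO stocks. Tagged kinase was combined with immobilized biotinylated ligand on streptavidin magnetic beads in SeaBlock/0.17× PBS/0.05% Tween 20/6 mM DTT for 1 h at RT with shaking. Beads were washed, then eluted with 0.5 μM free ligand for 30 min. Eluted kinase was quantified by qPCR as percent of control.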

[2] = system: Mast/stem cell growth factor receptor Kit (Homo sapiens), P10721 [D816V]; assay: Inhibition of c-KIT D816V mutant (unknown origin) expressed in HEK293 cells assessed as remaining activity at 100 uM incubated for 1 hr with shaking by qPCR method relative to control; type: cell-based; outline: as §1
[3] = biological target: T1, Mast/stem cell growth factor receptor Kit; assay: Inhibition of wild type His-tagged c-KIT (544 to 976 amino acids) (unknown origin) expressed in insect cells using poly[Glu:Tyr] (4:1) as substrate preincubated for 20 mins followed by [33P-gamma]ATP addition and subsequent inhibition for 2 hrs by radiometric assay
Outline: (§2)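 Compounds were serially diluted in DMSO and preincubated with enzyme for 20 min at RT. Final ATP was 1 μM. Reaction ran 2 h at RT, read by filter binding. Percent activity was taken relative to DMSO, and IC50 came from curve fitting.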

[4] = biological target: Mast/stem cell growth factor receptor Kit (Homo sapiens, UniProt P10721, D816V); assay: Inhibition of N-terminal GST-His-tagged c-KIT (544 to 976 amino acids) D816V mutant (unknown origin) expressed in Sf9 insect cells using poly[Glu:Tyr] (4:1) as substrate preincubated for 20 mins followed by [33P-gamma]ATP addition and subsequent inhibition for 2 hrs by radiometric assay; outline: as §2
Homo sapiens = organism: Homo sapiens; assay: Selectivity ratio of IC50 for wild type His-tagged c-KIT (544 to 976 amino acids) (unknown origin) to IC50 for N-terminal GST-His-tagged c-KIT (544 to 976 amino acids) D816V mutant (unknown origin)

Mast/stem cell growth factor receptor Kit (Homo sapiens), P10721 [D816V], sequence (P10721 whole entry D816V, the tested form may be a part): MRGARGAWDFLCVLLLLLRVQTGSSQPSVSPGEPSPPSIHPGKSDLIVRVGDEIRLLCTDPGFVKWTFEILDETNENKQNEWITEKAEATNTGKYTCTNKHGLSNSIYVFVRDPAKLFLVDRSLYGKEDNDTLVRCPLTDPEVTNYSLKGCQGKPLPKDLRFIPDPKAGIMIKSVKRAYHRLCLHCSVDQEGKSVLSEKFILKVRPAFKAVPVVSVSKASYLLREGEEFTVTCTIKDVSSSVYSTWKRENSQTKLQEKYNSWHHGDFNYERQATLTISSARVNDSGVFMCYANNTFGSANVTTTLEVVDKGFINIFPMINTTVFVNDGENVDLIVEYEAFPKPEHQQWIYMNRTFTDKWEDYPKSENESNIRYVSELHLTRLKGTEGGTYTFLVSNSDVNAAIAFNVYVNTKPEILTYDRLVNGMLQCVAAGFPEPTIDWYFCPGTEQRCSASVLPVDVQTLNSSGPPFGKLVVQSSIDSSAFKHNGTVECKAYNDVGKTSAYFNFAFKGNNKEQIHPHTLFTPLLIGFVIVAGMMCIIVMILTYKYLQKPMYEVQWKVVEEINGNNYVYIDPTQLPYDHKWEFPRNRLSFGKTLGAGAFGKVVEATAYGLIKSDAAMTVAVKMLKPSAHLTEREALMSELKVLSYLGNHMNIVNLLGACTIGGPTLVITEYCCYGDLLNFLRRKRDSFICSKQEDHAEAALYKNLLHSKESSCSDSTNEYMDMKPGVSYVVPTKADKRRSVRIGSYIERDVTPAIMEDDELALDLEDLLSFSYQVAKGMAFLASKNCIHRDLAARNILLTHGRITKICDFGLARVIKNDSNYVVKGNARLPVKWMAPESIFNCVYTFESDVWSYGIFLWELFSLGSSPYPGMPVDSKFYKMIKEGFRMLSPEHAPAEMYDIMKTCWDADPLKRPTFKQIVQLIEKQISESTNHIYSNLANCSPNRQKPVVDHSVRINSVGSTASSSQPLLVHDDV
T1 sequence (P10721 whole entry): as the sequence (P10721 whole entry D816V, the tested form may be a part) above, with V816D counted along it
Mast/stem cell growth factor receptor Kit (Homo sapiens, UniProt P10721, D816V), sequence (P10721 26-976 D816V limits assumed): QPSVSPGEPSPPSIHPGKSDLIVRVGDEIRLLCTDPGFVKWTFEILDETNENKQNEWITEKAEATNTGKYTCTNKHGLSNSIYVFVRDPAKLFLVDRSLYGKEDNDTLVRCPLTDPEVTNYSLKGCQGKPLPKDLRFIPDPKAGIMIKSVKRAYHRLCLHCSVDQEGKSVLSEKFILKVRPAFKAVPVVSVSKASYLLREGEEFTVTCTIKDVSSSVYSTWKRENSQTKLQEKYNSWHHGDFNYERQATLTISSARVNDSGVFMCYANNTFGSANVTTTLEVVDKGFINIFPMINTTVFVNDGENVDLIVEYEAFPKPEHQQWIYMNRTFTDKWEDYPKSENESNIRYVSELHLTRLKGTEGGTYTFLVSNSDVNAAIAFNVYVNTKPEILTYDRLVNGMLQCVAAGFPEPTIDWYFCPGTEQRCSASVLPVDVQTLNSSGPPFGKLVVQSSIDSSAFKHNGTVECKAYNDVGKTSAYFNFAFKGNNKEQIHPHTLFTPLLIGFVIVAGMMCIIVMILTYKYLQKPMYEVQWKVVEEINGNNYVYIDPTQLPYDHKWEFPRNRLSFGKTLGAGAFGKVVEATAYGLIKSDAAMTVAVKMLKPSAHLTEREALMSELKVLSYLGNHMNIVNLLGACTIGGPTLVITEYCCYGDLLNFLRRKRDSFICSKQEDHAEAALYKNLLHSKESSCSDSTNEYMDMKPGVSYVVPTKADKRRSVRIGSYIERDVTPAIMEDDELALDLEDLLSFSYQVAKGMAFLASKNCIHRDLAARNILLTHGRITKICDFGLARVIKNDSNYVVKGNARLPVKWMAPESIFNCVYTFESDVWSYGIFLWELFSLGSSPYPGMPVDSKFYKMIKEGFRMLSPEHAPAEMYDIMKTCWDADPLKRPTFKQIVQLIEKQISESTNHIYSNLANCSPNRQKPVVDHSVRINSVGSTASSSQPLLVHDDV

| Kinase binding remaining, % of control [1] [%] | Activity [2] [%] | IC50 [3] [nM] | IC50 [4] [nM] | Ratio IC50 (Homo sapiens) | SMILES |
| --- | --- | --- | --- | --- | --- |
| 1 | 0 | 7800 | 500 |  | COc1c(O)c(O)c2oc(-c3ccccc3)cc(=O)c2c1OC |
| 12 | 15 |  |  |  | O=C1c2c(O)cc(O)cc2O[C@H](c2ccc(O)c(O)c2)[C@H]1O |
| 0 | 15 | 15600 | 1400 | > 10 | COc1ccc(/C=C2\Oc3cc(O)ccc3C2=O)cc1 |
| 0 | 3 | 1500 | 600 |  | COc1ccc(-c2cc(=O)c3c(O)c(OC)c(O)cc3o2)cc1 [PECTOLINARIGENIN] |
